# Measured values from ChEMBL document CHEMBL3351385, “Synthesis and preliminary mechanistic evaluation of 5-(p-tolyl)-1-(quinolin-2-yl)pyrazole-3-carboxylic acid amides with potent antiproliferative activity on human cancer cell lines” (Eur J Med Chem, 2014).
# Calls of active or inactive are those of the source. The rule behind the calls is not given here.
# Tests used:
# [1] = biological target: Dual specificity testis-specific protein kinase 1 (Homo sapiens) (UniProt Q15569); assay: Inhibition of TESK1 (unknown origin) assessed as remaining enzyme activity at 10 uM by radioactive [33P]-ATP filter binding assay
# [2] = biological target: Mitogen-activated protein kinase kinase kinase kinase 5 (Homo sapiens) (UniProt Q9Y4K4); assay: Inhibition of MAP4K5 (unknown origin) assessed as remaining enzyme activity at 10 uM by radioactive [33P]-ATP filter binding assay
# [3] = biological target: Misshapen-like kinase 1 (Homo sapiens) (UniProt Q8N4C8); assay: Inhibition of MINK1 (unknown origin) assessed as remaining enzyme activity at 10 uM by radioactive [33P]-ATP filter binding assay
# [4] = biological target: Serine/threonine-protein kinase MARK1 (Homo sapiens) (UniProt Q9P0L2); assay: Inhibition of MARK1 (unknown origin) assessed as remaining enzyme activity at 10 uM by radioactive [33P]-ATP filter binding assay
# [5] = biological target: Ribosomal protein S6 kinase alpha-3 (Homo sapiens) (UniProt P51812); assay: Inhibition of RSK2 (unknown origin) assessed as remaining enzyme activity at 10 uM by radioactive [33P]-ATP filter binding assay
# [6] = biological target: Tyrosine-protein kinase JAK2 (Homo sapiens) (UniProt O60674); assay: Inhibition of JAK2 (unknown origin) assessed as remaining enzyme activity at 10 uM by radioactive [33P]-ATP filter binding assay
# Sequence of Tyrosine-protein kinase JAK2 (Homo sapiens) (O60674 whole entry): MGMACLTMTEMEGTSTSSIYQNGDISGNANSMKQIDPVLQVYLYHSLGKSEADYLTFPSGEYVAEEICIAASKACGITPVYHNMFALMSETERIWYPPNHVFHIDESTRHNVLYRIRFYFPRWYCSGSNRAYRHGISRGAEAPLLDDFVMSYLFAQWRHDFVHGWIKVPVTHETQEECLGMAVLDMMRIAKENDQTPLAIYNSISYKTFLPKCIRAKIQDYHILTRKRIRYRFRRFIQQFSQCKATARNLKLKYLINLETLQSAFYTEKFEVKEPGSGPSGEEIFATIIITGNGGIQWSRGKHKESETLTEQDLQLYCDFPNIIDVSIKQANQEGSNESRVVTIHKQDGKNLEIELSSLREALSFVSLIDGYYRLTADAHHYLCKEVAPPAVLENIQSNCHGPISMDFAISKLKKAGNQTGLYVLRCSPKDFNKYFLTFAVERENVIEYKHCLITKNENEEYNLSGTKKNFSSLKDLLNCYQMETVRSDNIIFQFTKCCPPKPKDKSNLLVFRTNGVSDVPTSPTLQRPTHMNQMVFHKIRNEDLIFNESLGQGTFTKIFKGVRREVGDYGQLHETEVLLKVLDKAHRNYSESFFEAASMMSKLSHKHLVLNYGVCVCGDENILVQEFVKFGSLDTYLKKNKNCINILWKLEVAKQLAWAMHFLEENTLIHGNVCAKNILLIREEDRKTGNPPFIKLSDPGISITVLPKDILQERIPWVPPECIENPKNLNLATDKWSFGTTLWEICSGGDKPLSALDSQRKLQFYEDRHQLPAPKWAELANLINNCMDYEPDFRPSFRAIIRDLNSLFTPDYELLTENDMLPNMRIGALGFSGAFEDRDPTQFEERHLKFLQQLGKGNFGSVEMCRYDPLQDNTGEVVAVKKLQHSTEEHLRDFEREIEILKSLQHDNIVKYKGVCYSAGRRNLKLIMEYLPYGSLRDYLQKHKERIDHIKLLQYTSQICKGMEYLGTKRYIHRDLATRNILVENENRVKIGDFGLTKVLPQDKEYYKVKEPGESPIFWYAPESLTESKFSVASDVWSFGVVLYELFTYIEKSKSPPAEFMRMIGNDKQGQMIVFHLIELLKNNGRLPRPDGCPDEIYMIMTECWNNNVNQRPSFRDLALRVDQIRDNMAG
# [7] = biological target: Serine/threonine-protein kinase 3 (Homo sapiens) (UniProt Q13188); assay: Inhibition of MST2 (unknown origin) assessed as remaining enzyme activity at 10 uM by radioactive [33P]-ATP filter binding assay
# Sequence of Serine/threonine-protein kinase 3 (Homo sapiens) (Q13188 whole entry): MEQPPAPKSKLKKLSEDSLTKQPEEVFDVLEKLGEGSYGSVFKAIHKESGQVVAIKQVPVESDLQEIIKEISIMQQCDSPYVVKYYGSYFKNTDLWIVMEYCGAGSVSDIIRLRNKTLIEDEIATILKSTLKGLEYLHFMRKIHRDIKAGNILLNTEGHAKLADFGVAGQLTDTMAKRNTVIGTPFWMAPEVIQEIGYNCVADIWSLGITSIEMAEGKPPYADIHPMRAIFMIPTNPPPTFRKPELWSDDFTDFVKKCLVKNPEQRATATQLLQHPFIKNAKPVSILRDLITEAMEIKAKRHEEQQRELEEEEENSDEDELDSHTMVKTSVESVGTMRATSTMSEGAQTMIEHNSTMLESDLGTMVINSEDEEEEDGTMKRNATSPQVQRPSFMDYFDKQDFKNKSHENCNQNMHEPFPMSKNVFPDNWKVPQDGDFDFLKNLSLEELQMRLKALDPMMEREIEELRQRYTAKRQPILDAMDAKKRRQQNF
# [8] = biological target: MAP/microtubule affinity-regulating kinase 4 (Homo sapiens) (UniProt Q96L34); assay: Inhibition of MARK4 (unknown origin) assessed as remaining enzyme activity at 10 uM by radioactive [33P]-ATP filter binding assay
# Sequence of MAP/microtubule affinity-regulating kinase 4 (Homo sapiens) (Q96L34 whole entry): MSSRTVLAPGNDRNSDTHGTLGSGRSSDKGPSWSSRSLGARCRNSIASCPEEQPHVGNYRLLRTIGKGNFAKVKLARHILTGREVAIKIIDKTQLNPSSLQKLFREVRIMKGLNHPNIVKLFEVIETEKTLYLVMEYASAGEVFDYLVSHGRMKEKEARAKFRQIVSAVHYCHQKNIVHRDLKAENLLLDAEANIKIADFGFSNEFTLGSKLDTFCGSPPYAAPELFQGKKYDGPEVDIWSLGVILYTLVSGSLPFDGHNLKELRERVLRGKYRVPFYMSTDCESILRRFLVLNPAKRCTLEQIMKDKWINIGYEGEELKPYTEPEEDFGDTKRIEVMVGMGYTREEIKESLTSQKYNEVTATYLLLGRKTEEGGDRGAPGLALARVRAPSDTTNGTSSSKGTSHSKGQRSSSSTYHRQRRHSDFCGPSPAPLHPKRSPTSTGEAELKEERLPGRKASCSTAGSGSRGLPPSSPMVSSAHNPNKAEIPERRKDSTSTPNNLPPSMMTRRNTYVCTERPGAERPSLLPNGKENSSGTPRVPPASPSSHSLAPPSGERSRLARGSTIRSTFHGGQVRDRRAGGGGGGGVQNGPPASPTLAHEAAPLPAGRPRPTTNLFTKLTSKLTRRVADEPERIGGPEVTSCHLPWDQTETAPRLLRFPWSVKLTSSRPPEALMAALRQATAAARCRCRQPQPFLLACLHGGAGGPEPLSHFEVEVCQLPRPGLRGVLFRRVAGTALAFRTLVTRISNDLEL
# [9] = biological target: Insulin-like growth factor 1 receptor (Homo sapiens) (UniProt P08069); assay: Inhibition of IGF1R (unknown origin) assessed as remaining enzyme activity at 10 uM by radioactive [33P]-ATP filter binding assay
# [10] = biological target: Tubulin (Homo sapiens) (UniProt P68371+Q9H4B7+P0DPH7+P68366+Q13509+Q71U36+P04350+Q3ZCM7+P07437+P68363+Q9BQE3+Q6PEY2+Q13885+Q9BVA1+Q9BUF5); assay: Inhibition of tubulin polymerization (unknown origin); format: protein-complex assay
# [11] = test system: Huh-7; assay: Induction of autophagy in human HuH7 cells assessed as increase in LC3-2 formation at cytotoxic IC50 level after 72 hrs by Western blotting method; format: functional, cell-based
# [12] = biological target: Serine/threonine-protein kinase SIK3 (Homo sapiens) (UniProt Q9Y2K2); assay: Inhibition of SIK3 (unknown origin) assessed as remaining enzyme activity at 10 uM by radioactive [33P]-ATP filter binding assay
# [13] = biological target: Dual specificity mitogen-activated protein kinase kinase 6 (Homo sapiens) (UniProt P52564); assay: Inhibition of MKK6 (unknown origin) assessed as remaining enzyme activity at 10 uM by radioactive [33P]-ATP filter binding assay
# [14] = biological target: Mitogen-activated protein kinase kinase kinase kinase 3 (Homo sapiens) (UniProt Q8IVH8); assay: Inhibition of MAP4K3 (unknown origin) assessed as remaining enzyme activity at 10 uM by radioactive [33P]-ATP filter binding assay
# [15] = biological target: Mitogen-activated protein kinase kinase kinase 9 (Homo sapiens) (UniProt P80192); assay: Inhibition of MLK1 (unknown origin) assessed as remaining enzyme activity at 10 uM by radioactive [33P]-ATP filter binding assay
# [16] = biological target: Casein kinase II (Homo sapiens) (UniProt P67870+P68400+P19784); assay: Inhibition of CK2 (unknown origin) assessed as remaining enzyme activity at 10 uM by radioactive [33P]-ATP filter binding assay; format: protein-complex assay
# Procedure, shortened: (§1)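 A single 10 µM concentration was tested across a 140-kinase panel. Activity was measured by a radioactive 33P-ATP filter-binding assay run at the International Center for Kinase Profiling, University of Dundee.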
# [17] = biological target: Serine/threonine-protein kinase ULK2 (Homo sapiens) (UniProt Q8IYT8); assay: Inhibition of ULK2 (unknown origin) assessed as remaining enzyme activity at 10 uM by radioactive [33P]-ATP filter binding assay
# [18] = biological target: Serine/threonine-protein kinase BRSK1 (Homo sapiens) (UniProt Q8TDC3); assay: Inhibition of BRSK1 (unknown origin) assessed as remaining enzyme activity at 10 uM by radioactive [33P]-ATP filter binding assay; procedure, shortened: as §1
# Sequence of Serine/threonine-protein kinase BRSK1 (Homo sapiens) (Q8TDC3 whole entry): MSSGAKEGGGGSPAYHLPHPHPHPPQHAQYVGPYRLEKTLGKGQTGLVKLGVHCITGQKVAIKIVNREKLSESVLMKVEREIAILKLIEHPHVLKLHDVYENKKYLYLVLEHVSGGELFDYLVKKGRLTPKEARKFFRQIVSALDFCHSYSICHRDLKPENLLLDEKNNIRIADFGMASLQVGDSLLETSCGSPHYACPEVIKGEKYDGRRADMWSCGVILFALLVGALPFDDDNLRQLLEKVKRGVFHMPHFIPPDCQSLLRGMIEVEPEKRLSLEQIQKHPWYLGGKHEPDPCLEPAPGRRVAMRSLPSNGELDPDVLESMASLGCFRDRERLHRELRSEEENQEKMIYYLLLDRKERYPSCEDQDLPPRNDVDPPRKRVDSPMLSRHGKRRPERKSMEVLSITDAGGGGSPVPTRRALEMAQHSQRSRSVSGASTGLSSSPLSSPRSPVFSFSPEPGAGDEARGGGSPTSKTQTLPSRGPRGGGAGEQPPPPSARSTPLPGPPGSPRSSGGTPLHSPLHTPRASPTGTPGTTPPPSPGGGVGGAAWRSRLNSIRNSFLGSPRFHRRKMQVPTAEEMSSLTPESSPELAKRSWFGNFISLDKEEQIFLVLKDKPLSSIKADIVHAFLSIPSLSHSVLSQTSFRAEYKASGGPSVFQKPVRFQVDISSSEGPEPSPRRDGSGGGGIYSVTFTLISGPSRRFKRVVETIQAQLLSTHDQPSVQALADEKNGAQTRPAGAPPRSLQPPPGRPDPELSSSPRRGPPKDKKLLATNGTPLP
# [19] = biological target: Serine/threonine-protein kinase 24 (Homo sapiens) (UniProt Q9Y6E0); assay: Inhibition of MST3 (unknown origin) assessed as remaining enzyme activity at 10 uM by radioactive [33P]-ATP filter binding assay
# [20] = Induction of cell cycle arrest in human HuH7 cells assessed as accumulation at G2/M phase at cytotoxic IC50 level after 48 hrs by propidium iodide staining based FACS method; format: functional, Huh-7
# Procedure, shortened: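 Huh7 cells were seeded at 150,000–300,000 per 100-mm dish and left 24 h. […] Cells were stained with a propidium iodide-containing cell cycle reagent, and subG1, G0/G1, S and G2/M fractions were scored by flow cytometry.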
# [21] = biological target: Serine/threonine-protein kinase Nek6 (Homo sapiens) (UniProt Q9HC98); assay: Inhibition of NEK6 (unknown origin) assessed as remaining enzyme activity at 10 uM by radioactive [33P]-ATP filter binding assay
# Sequence of Serine/threonine-protein kinase Nek6 (Homo sapiens) (Q9HC98 whole entry): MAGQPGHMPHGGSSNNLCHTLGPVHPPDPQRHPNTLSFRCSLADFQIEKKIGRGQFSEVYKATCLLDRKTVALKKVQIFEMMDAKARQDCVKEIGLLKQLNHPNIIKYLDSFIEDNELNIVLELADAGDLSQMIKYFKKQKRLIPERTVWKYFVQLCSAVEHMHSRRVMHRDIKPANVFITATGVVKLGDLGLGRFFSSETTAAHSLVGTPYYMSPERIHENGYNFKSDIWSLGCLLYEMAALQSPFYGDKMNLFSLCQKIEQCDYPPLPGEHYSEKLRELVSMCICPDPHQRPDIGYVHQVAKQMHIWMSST
# [22] = biological target: Ephrin type-B receptor 3 (Homo sapiens) (UniProt P54753); assay: Inhibition of EPHB3 (unknown origin) assessed as remaining enzyme activity at 10 uM by radioactive [33P]-ATP filter binding assay; procedure, shortened: as §1
# Sequence of Ephrin type-B receptor 3 (Homo sapiens) (P54753 whole entry): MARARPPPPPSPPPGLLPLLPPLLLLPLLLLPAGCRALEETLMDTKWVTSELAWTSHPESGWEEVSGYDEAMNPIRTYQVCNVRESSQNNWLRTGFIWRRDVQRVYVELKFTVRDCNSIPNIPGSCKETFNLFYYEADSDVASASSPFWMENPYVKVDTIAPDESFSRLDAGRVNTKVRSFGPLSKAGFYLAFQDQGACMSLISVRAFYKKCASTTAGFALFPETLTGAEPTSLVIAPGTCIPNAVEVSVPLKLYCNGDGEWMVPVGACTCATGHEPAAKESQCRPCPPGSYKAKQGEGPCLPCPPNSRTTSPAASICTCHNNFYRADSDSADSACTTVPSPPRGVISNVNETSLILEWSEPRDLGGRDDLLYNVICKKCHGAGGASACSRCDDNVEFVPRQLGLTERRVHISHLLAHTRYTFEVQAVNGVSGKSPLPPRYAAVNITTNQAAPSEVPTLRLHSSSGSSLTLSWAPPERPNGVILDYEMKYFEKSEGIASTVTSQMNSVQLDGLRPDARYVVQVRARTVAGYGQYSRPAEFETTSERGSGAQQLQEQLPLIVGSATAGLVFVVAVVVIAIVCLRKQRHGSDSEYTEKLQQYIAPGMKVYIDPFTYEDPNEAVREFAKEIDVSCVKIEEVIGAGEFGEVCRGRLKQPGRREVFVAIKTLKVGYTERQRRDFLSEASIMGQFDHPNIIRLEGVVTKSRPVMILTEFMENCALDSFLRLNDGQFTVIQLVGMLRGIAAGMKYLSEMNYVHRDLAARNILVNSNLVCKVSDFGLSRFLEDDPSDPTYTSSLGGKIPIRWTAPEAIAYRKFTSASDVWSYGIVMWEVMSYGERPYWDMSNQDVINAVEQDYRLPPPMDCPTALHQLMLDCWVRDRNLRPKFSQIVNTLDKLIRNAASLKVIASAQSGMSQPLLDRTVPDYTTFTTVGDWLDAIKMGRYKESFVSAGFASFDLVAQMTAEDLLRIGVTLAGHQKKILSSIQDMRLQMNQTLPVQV
# [23] = biological target: Serine/threonine-protein kinase SIK2 (Homo sapiens) (UniProt Q9H0K1); assay: Inhibition of SIK2 (unknown origin) assessed as remaining enzyme activity at 10 uM by radioactive [33P]-ATP filter binding assay
# [24] = biological target: Dual specificity mitogen-activated protein kinase kinase 1 (Homo sapiens) (UniProt Q02750); assay: Inhibition of MKK1 (unknown origin) assessed as remaining enzyme activity at 10 uM by radioactive [33P]-ATP filter binding assay
# Sequence of Dual specificity mitogen-activated protein kinase kinase 1 (Homo sapiens) (Q02750 whole entry): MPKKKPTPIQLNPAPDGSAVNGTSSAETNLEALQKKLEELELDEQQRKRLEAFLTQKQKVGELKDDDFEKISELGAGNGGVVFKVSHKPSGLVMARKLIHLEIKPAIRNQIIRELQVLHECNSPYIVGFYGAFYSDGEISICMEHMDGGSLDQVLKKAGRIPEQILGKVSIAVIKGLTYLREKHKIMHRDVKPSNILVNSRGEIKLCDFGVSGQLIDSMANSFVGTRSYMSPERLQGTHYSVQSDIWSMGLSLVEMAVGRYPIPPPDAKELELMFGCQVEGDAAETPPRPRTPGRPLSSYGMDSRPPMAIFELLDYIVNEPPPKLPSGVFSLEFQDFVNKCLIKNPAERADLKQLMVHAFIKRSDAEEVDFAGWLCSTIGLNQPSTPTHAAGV
# [25] = biological target: Serine/threonine-protein kinase TBK1 (Homo sapiens) (UniProt Q9UHD2); assay: Inhibition of TBK1 (unknown origin) assessed as remaining enzyme activity at 10 uM by radioactive [33P]-ATP filter binding assay
# [26] = Cytotoxicity against human HCT116 cells after 72 hrs by SRB assay; format: functional, cell-based; settings: HCT-116, 72 h
# Procedure, shortened: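 Cells kept in DMEM with 10% FCS and penicillin/streptomycin at 37°C, 5% CO2. 2000–3000 cells/well were seeded, and medium was refreshed the next day. DMSO solutions were added over 2.5–40 µM with matched DMSO-only controls for 72 h. Cells were then TCA-fixed, stained with 0.4% SRB in 1% acetic acid, solubilized in 10 mM Tris pH 8 and read at 515 nm. Data were normalized to DMSO wells and expressed as mean ±SD.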
# [27] = biological target: Mitogen-activated protein kinase kinase kinase 1 (Homo sapiens) (UniProt Q13233); assay: Inhibition of MEKK1 (unknown origin) assessed as remaining enzyme activity at 10 uM by radioactive [33P]-ATP filter binding assay
structure (smiles),measurement,setting,value
Cc1ccc(-c2cc(C(=O)Nc3ccnc(Cl)c3)nn2-c2ccc3ccccc3n2)cc1,Activity,[1],76%
same,Activity,[2],87%
same,Activity,[3],114%
same,Activity,[4],99%
same,Activity,[5],86%
same,Activity,[6],99%
same,Activity,[7],104%
same,Activity,[8],76%
same,Activity,[9],98%
same,inhibition,[10],inactive
same,Activity,[11],inactive
same,Activity,[12],81%
same,Activity,[13],99%
same,Activity,[14],90%
same,Activity,[15],90%
same,Activity,[16],85%
same,Activity,[17],112%
same,Activity,[18],108%
same,Activity,[19],106%
same,Activity,[20],27.8%
same,Activity,[21],116%
same,Activity,[22],109%
same,Activity,[23],106%
same,Activity,[24],95%
same,Activity,[25],93%
same,IC50,[26],1100 nM
same,Activity,[27],113%
